High-throughput results as filed in PubChem.
Runt-SMMHC FRET = inhibitors of RUNX1 Runt–CBFb-SMMHC binding, primary screen, biochemical, FRET, Cerulean-Runt, Venus-CBFb-SMMHC, uHTS | 0.74% of 220,000 active | inhibition, % at 20 µM | Cerulean-Runt/Venus-CBFb-SMMHC FRET ratio 530/480, 1 h | Runt-related transcription factor 1 (Homo sapiens) + Core-binding factor subunit beta …;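 active means mean inhibition across duplicate retests at 20 µM reaching about 50%, limit read from the data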;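 further: 0% = DMSO wells and 100% = wells with excess untagged CBFb-SMMHC; inhibitors lower the FRET ratio by blocking Runt binding to CBFb-SMMHC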
RanGTP-Imp inh = inhibitors of RanGTP-importin-beta interaction, primary screen, biochemical, FRET, CFP-Ran, YFP-importin-beta, homogeneous; Ran GTPase (GTP-bound) - importin-beta complex; cell-free CFP-Ran/YFP-importin-beta FRET ratio; inhibition, % (concentration not given with the values); 1.1% of 300,000 active;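 active means more than half of the replicate wells show a fall in the fluorescence ratio signal beyond about 16%, limit read from the data, passing the limit was not always enough; inconclusive means exactly half of the replicate wells pass the set limit; inactive means fewer than half of replicates pass the limit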;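 further: 0% = DMSO wells and 100% = Ran loaded with GDP instead of GTP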
Runt-CBFb FRET = inhibitors of RUNX1 Runt–CBFb binding, primary screen, biochemical, FRET, Cerulean-Runt, Venus-CBFb, uHTS | inhibition, % at 20 µM | 0.46% of 220,000 active | Runt-related transcription factor 1 (Homo sapiens) + Core-binding factor subunit beta … | AID 1496, 2009 | Cerulean-Runt/Venus-CBFb FRET ratio 530/480, 1 h;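 active means inhibition over about 50% at 20 µM in the single-dose screen, limit read from the data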;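 further: 0% = DMSO wells and 100% = excess unlabeled CBFb competitor control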
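Schedule: protein complex preformed 1 h, compound exposure 1 h, room temperature, dark; test system: Cerulean-labeled Runt domain protein; amount: 100 nM per protein; buffer or medium: Tris 50 mM pH 7.5, KCl, K2SO4, 0.01% BSA; read-out: loss of energy transfer signal; detection: FRET fluorescence; controls: 5 µM unlabeled CBFb as full-inhibition high control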
FAS TE block = FAS thioesterase domain inhibitors, primary screen, biochemical, fluorescence intensity, uHTS; inhibition, % at 15 µM; recombinant FAS-TE, OMFH fluorogenic substrate, fluorescence endpoint; 0.67% of 360,000 active; Fatty acid synthase (Homo sapiens), P49327;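 active means compounds whose normalised, plate-corrected inhibition of enzyme fluorescence in the single-dose primary screen is 50% or more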;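 further: 0% = DMSO with enzyme and 100% = substrate without enzyme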
Calpain2 inh = inhibitors of pig calpain II, primary screen, biochemical, fluorogenic peptide substrate, 1536-well. 0.37% of 220,000 active. purified calpain II, 30 min. inhibition, % at 16 µM;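 active means inhibition above about 50%, limit read from the data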
FAS-TE inh conf = FAS thioesterase domain inhibitors, confirmation, biochemical, fluorescence intensity, single concentration; AID 624325, 2012; inhibition, % at 15 µM; recombinant FAS-TE, OMFH fluorogenic substrate; shares compounds with FAS TE block; 45% of 2,300 active;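 active means compounds inhibiting the enzyme by at least 50% at 15 µM in any one of the replicates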;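 further: 0% = enzyme with DMSO only and 100% = wells lacking enzyme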
An asterisk follows results filed as active; ? = inconclusive; nt = not tested or not shown. An excerpt weighted towards active compounds, which were near 2.1% of everything screened.

SMILES	Runt-SMMHC FRET	RanGTP-Imp inh	Runt-CBFb FRET	FAS TE block	Calpain2 inh	FAS-TE inh conf
CC(NC(=O)c1ccccc1F)C1CC1 (stereo unspecified)	nt	9	nt	-4	nt	nt
O=C(/C=C/c1cccc([N+](=O)[O-])c1)N1CCN(S(=O)(=O)c2cccs2)CC1	-2	-3	1	77*	14	83*
COc1cc(OC)c(C2=NOC(C(=O)N3CCc4ccccc4C3)C2)cc1Cl (stereo unspecified)	-9	-2	-2	80*	-2	60*
C[C@H]1CN([C@@H](C)CO)C(=O)c2cc(NC(=O)Nc3cccc4ccccc34)ccc2O[C@@H]1CN(C)Cc1ccc(-c2ccccc2)cc1	nt	nt	nt	60*	nt	16
COc1ccc(C(=O)C(C)N(C(=O)c2ccc(Cl)cc2Cl)N2C(=O)C3C4C=CC(C4)C3C2=O)cc1 (stereo unspecified)	0	3	-1	60*	-1	9
Cc1ccc(S(=O)(=O)c2nnn3c2nc(N2CCN(c4ccccn4)CC2)c2ccccc23)cc1C	nt	1	nt	53*	nt	0
CC1Cc2ccccc2N1C(=O)Cn1cnc2c1c(=O)n(C)c(=O)n2C (stereo unspecified)	nt	1	nt	2	nt	nt
Cc1nc(NC(=O)COC(=O)C2CC3CCCC(C2)C3=O)c(Cl)cc1Cl (stereo unspecified)	nt	nt	nt	-3	nt	nt
CCN1CCc2c(sc(NC(=O)c3ccc(S(=O)(=O)N4CCOCC4)cc3)c2C(=O)OC)C1	14	3	-1	-2	-21	nt
CCN1C(=O)[C@H]2[C@@H](c3ccc(C)cc3)N3C(=O)N(c4cccc(Br)c4)C(=O)[C@@]3(CC(C)C)[C@H]2C1=O	nt	-1	nt	32	nt	nt
CC(C)CC1NC(=O)C(CC(C)C)N(CO)C1=O (stereo unspecified)	nt	nt	nt	-2	nt	nt
COCCN1C(=O)/C(=C2/C(=O)N(CC(=O)Nc3ccccc3Cl)c3ccccc32)SC1=S	nt	0	nt	-8	nt	nt
CC12C(=O)N(c3ccc(OC(=O)c4ccco4)cc3)C(=O)C1C1c3ccccc3C2c2ccccc21 (stereo unspecified)	3	4	1	60*	26	28
Cc1cc(Cl)n2c(nc3ccccc32)c1C#N	-17	?	1	23	-370	nt
COc1cccc(CN(C(=O)c2cc3ccccc3oc2=O)C2CCS(=O)(=O)C2)c1 (stereo unspecified)	nt	5	nt	-8	nt	nt
COc1cc([N+](=O)[O-])cc(/C=N/NC(=O)c2cc(C)nc3ccccc23)c1O	-6	-9	1	54*	-1	67*
Cc1cccc([C@@H]2[C@@H]3C(=O)N(Cc4ccccc4)C(=O)[C@@H]3[C@]3(Cc4ccccc4)C(=O)N(c4ccc(C(F)(F)F)cc4)C(=O)N23)c1	nt	1	nt	90*	nt	27
C/C(=N\Nc1ncc(Cl)cc1Cl)c1ccc(OC(F)F)cc1	4	-5	2	52*	16	59*
CC(C)(C)NC(=O)NC(=O)CN1CCc2ccccc21	-4	-1	1	0	23	nt
COC(=O)C1CCN(C(=O)COC(=O)c2cc([N+](=O)[O-])ccc2N2CCOCC2)CC1	nt	nt	nt	69*	nt	71*
O=C(NC1CC1)[C@@H]1CSC2c3ccccc3C(=O)N21 (stereo partly specified)	nt	-1	nt	-6	nt	nt
CCn1cc(C(=O)NCc2ccc(C)cc2)c(=O)c2cc(S(=O)(=O)N(C)C)ccc21	nt	-1	nt	56*	nt	62*
O=C1OC(c2ccccc2)=NC12CC2c1ccc(Cl)cc1 (stereo unspecified)	-5	-1	-1	90*	-23	97*
Cn1c(=O)c2[nH]c(COc3ccc(C(C)(C)C)cc3)nc2n(C)c1=O	1	?	-9	69*	24	70*
O=C(Nc1ncn[nH]1)c1ccc(Cl)c(Cl)c1	nt	nt	nt	5	nt	nt
SMILES	Runt-SMMHC FRET	RanGTP-Imp inh	Runt-CBFb FRET	FAS TE block	Calpain2 inh	FAS-TE inh conf
C=CC(=O)N=c1sc2ccccc2n1-c1ccccc1	3	-1	2	-1	15	nt
CCOC(=O)C1=C(N)Oc2ccc3ccccc3c2C1c1ccc(O)cc1 (stereo unspecified)	nt	5	nt	36	nt	nt
O=C(Oc1cccc(-n2cnnn2)c1)c1ccco1	-1	2	-1	-1	-11	nt
COCCn1c(=N)c(S(=O)(=O)c2ccc(F)cc2)cc2c(=O)n3cccc(C)c3nc21	nt	-3	nt	21	nt	nt
O=C(c1ccc(N2CCCC2=O)cc1)N1CCN(c2ccccc2)CC1	-1	-1	3	-11	22	nt
C[C@@H]1CN([C@@H](C)CO)C(=O)c2cc(NC(=O)c3ccccc3)ccc2O[C@@H](C)CCCCO[C@@H]1CN(C)Cc1ccc(C(F)(F)F)cc1	nt	nt	nt	16	nt	nt
C=CCNC(=O)c1ccc([N+](=O)[O-])c(Cl)c1	-4	-1	1	0	-6	nt
CC(C)CC1NC(=O)c2cc3ccccc3cc2-n2c1nc1cc(Cl)ccc1c2=O (stereo unspecified)	nt	nt	nt	82*	nt	17
CC1=CC(c2ccccc2)n2ncnc2N1 (stereo unspecified)	nt	0	nt	1	nt	nt
Cn1c2ccccc2c2nnc(SCc3ccc4nonc4c3)nc21	1	-3	-2	58*	-27	23
CCCCCCCCNC(=O)/C(C#N)=C/c1ccccc1[N+](=O)[O-]	-9	-2	-2	57*	-4	73*
O=S(=O)(Nc1cccc(-c2ccc(N3CCCCCC3)nn2)c1)c1ccccc1F	nt	3	nt	56*	nt	62*
O=C(Nc1ccc(OC(F)(F)F)cc1)c1cccc(-n2cnnn2)c1	nt	nt	nt	56*	nt	44
O=C1NC(Cc2ccc(O)cc2)c2nc3cc(Cl)ccc3c(=O)n2-c2cc3ccccc3cc21 (stereo unspecified)	nt	nt	nt	27	nt	nt
O=C(CCn1cccn1)N1CCCC(Nc2ccc(F)c(F)c2)C1 (stereo unspecified)	nt	nt	nt	-6	nt	nt
COc1ccc2c(c1)OC[C@H]1[C@H]2N2C(=O)c3cc(F)ccc3NC(=O)[C@@]2(C)[C@H]1c1ccccc1	nt	nt	nt	74*	nt	2
CCOC(=O)/C(C#N)=C/c1c(Oc2cccc(C)c2)nc2c(C)cccn2c1=O	63	-6	-5	-12	6	nt
Cc1cccc(N2CCN(C(=O)CNC(=O)c3cccc([N+](=O)[O-])c3)CC2)c1C	nt	6	nt	85*	nt	67*
